In the library only some 4% were active in any assay of this set; here they are far more common.
NTR1 ag – agonists of human NTR1, primary screen, imaging, U2OS cells, beta-arrestin-GFP, high content; NTR1-U2OS beta-arrestin-GFP spot imaging, agonist mode; 330,000 compounds, 0.17% hits; activation, % at 20 µM; Neurotensin receptor type 1 (Homo sapiens), P30989;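 active = activation at or above 40% of the spot to cytoplasm intensity ratio, with at least 20 cells analyzed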;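 note: 0% = DMSO without peptide and 100% = 100 nM NTR1 peptide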
OX1R antag-1 – antagonists of human orexin 1 receptor (OX1R); Orexin/Hypocretin receptor type 1 (Homo sapiens), O43613; OX1R-expressing cells, FRET antagonist read-out; 330,000 compounds, 1.8% hits; inhibition, % at 6.6 µM; in the data active = inhibition mostly above about 38%, no sharp cut-off; inactive = mostly below about 40%;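 note: 0% = agonist challenge alone and 100% = reference antagonist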
Target sequence (O43613 whole entry, looked up): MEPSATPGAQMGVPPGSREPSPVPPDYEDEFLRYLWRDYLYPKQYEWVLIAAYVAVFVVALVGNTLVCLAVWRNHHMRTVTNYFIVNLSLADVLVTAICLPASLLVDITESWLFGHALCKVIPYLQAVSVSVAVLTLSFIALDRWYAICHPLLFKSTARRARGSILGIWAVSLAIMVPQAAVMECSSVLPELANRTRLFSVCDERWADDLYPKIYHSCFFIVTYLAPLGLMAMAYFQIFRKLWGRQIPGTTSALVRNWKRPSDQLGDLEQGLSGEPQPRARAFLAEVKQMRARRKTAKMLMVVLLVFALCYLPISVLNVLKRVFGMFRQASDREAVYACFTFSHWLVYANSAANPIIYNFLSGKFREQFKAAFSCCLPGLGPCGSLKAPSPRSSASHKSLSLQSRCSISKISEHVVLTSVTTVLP
TAAR1 antagonist – human TAAR1 antagonists, primary screen, Fluo-8 calcium fluorescence, CHO RD-HGA16 cells; antagonist; 360,000 compounds, 1.5% hits; AID 624466, 2012; inhibition, % at 3 µM;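 active = inhibition above a per-plate cutoff, the mean inhibition of test compounds on that plate plus 3 SD, cut at about 49% in these data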;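 note: 0% = DMSO plus EC80 beta-PEA response and 100% = DMSO alone without agonist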
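Test system – hTAAR1-expressing CHO RD-HGA16 cells, Gα16-coupled · Also added – β-PEA at EC80 concentration, post-compound challenge · Compound – 3 µM, single point · Incubation – dye loading 75 min at 37 °C, then 30 min room temperature · Measured by – Fluo-8 intracellular calcium dye fluorescence, real-time kinetic reads · Benchmarks – vehicle and agonist controls · Replicates – singlicate, one well per test compound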
TAAR1 agonist – human TAAR1 agonists, primary screen, Fluo-8 calcium fluorescence, CHO RD-HGA16 cells; Trace amine-associated receptor 1 (Homo sapiens), Q96RJ0; vehicle wells 0%, saturating PEA agonist 100%; activation, % at 3 µM; 360,000 compounds, 0.99% hits; AID 624467, 2012;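 active = activation above the mean activation of all test compounds in the run plus 3 SD, cut at about 38% in these data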
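System: CHO-derived RD-HGA16 cells with stable Gα16 and human TAAR1. Times: 17-24 h plating, Fluo-8 75 min 37 °C, 30 min RT. Measured by: calcium-sensitive Fluo-8 signal, excitation 470-495, emission 515-575 nm. Read-out basis: % activation relative to PEA EC100 response. Control set: DMSO and PEA EC100. Repeats: no replicates (n 1).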
OX1R antag-2 – OX1R (HCRTR1) antagonists, primary screen, fluorescence, CHO/OX1R cells, Fluo-8 calcium, orexin A | inhibition, % at 5 µM | Orexin/Hypocretin receptor type 1 (Homo sapiens), O43613 | AID 434989, 2010 | 330,000 compounds, 0.43% hits | Fluo-8 calcium fluorescence;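 active = inhibition above its plate's threshold, mean inhibition of all tested compounds on the plate plus 3 SD, cut at about 37% in these data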;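 note: 0% = orexin A challenge wells and 100% = SB-334867-A antagonist wells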
CHO parental Ca – ATP-evoked calcium signal inhibitors, parental CHO, primary screen, counter-screen for OX1R antagonist project, cell-based, fluorescence, Fluo-8 calcium dye; inhibition, % at 5.6 µM; 330,000 compounds, 0.63% hits; parental CHO-K1, ATP-induced calcium, Fluo-8 fluorescence;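 active = inhibition above that plate's mean sample inhibition plus 3 SD, cut at about 26% in these data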;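 note: 0% = ATP-challenged DMSO wells and 100% = DMSO wells without ATP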
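Test system: parental CHO cells; detection: calcium-sensitive Fluo-8 fluorescence; evaluation: percent inhibition of calcium signal; also added: ATP as calcium-mobilizing challenge; repeats: one well per compound; control set: ATP-challenged DMSO wells low, unchallenged DMSO wells high; compound: single nominal dose of 5.6 µM per compound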
OX1R HTRF conf – OX1R (HCRTR1) antagonists, confirmation, cell-based, HTRF; shares compounds with OX1R antag-1; OX1R-expressing cells, HTRF antagonist assay; inhibition, % at 6.6 µM; 1,800 compounds, 49% hits; in the data active = inhibition above about 55%;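 note: CHO cells expressing OX1R stimulated with orexin A at about EC80; 0% = agonist challenge alone and 100% = reference antagonist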
CHO-K1 HTRF – signal inhibition in parental CHO-K1 cells, counter-screen for OX1R antagonist project, cell-based, HTRF; shares compounds with OX1R antag-1; HTRF counterscreen; inhibition, % at 6.6 µM; 1,800 compounds, 48% hits; AID 493232, 2011; in the data active = inhibition above about 17%;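 note: 0% = agonist challenge with vehicle and 100% = vehicle alone without agonist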
Numbers without * were called inactive; . = no result given; ! = a repeat was not active.

SMILES	NTR1 ag	OX1R antag-1	TAAR1 antagonist	TAAR1 agonist	OX1R antag-2	CHO parental Ca	OX1R HTRF conf	CHO-K1 HTRF
CC(C)Oc1ccccc1NC(=O)CSc1nccn1C	-1	7	0	-1	-14	-13	.	.
CN(c1cccnc1)c1ccc(NC(=O)Cc2c[nH]c3ccccc23)cc1-c1ccc(C(C)(C)C)cc1	.	.	-3	1	.	.	.	.
N#CC(=C=[N-])c1nc2ccccc2nc1-[n+]1ccccc1	0	98*	-2	-1	7	-1	64*!	79*
Nc1c(-c2ccccc2)c(CN2CCOCC2)nn1-c1cccc([N+](=O)[O-])c1	1	85*	-7	0	-23	-12	32	29*
CN1CCN(C(=O)Nc2ccccc2)CC1	1	92*	-24	2	-7	2	27	5
Cc1cc(C)c(S(=O)(=O)N2C[C@H]3CON(C)[C@H]3C[C@H]2c2ccc(-n3ccnc3)cc2)c(C)c1	.	.	-4	-1	.	.	.	.
Cn1ncc2c(Nc3ccccc3Cl)nc(Cl)nc21	-1	16	-4	-1	-10	-6	.	.
C[C@]12C[C@H](O)[C@@H]3c4ccc(O)cc4CCC3[C@@H]1CCC2=O (stereo partly drawn)	0	14	-17	1	-10	-2	.	.
CCOc1ccc(NC(=O)CN(C)C(=O)c2cn(-c3ccccc3)nc2-c2cccs2)cc1OCC	5	.	40	9	.	.	.	.
O=C(CNc1cccc(S(=O)(=O)N2CCCCC2)c1)Nc1ccc(C(F)(F)F)cc1	.	.	-5	8	.	.	.	.
Cc1ccn2cc(-c3cccc(NC(=O)c4ccccc4)c3)nc2c1	4	78*	17	5	-24	-24	62*	4
CCc1ccccc1N(C(=O)c1snc(C(N)=O)c1N)C(C(=O)NCC1CCCO1)c1ccc(N(C)C)cc1 (stereo not drawn)	3	.	-7	-1	.	.	.	.
Cc1cc(=O)[nH]c(N/N=C/c2c(C)oc3ccccc23)n1	2	77*	-17	2	-9	-13	85*	6
O=C(CCN1CCC(c2ccccc2)C1)c1ccccc1 (stereo not drawn)	0	8	.	.	-7	-2	.	.
O=C(O)c1ccc(NC(=O)c2ccc3c(c2)C(=O)N(CC2CCCO2)C3=O)cc1 (stereo not drawn)	-1	78*	-14	6	-16	-5	34	32*
Cc1ccc(NC(=O)CSc2nnc(-c3ccco3)o2)cc1	4	99*	8	4	-13	-3	8	6
Cc1ccc(C)c(N2CCN(C(=O)COc3cc(=O)n(C)c4ccccc34)CC2)c1	9	10	24	10	-20	-5	.	.
CC[C@H](NC(=O)[C@H]1O[C@@H](n2cnc3c(=O)[nH]c(N)nc32)[C@H](O)[C@@H]1O)c1ccccc1	.	.	-7	1	.	.	.	.
Cc1ccc(CN2CC(C(=O)N3CCN(c4ccccc4O)CC3)CC2=O)cc1 (stereo not drawn)	-1	10	-13	2	-17	-7	.	.
CNS(=O)(=O)c1cc2c3c(cccc3c1)C(=O)NC2=O	2	130*	-6	2	-2	-4	51	78*
CC(C)(CO)Nc1ccc([N+](=O)[O-])cc1[N+](=O)[O-]	0	94*	-14	-1	5	1	34	38*
Cc1ccc2nc3c(cc(C(=O)NCCCn4ccnc4)n3C)c(=O)n2c1	1	80*	-11	4	-13	-17	23	30*
O=C(CSc1ccc([N+](=O)[O-])cn1)Nc1ccc2[nH]c(=O)[nH]c2c1	-1	93*	-19	2	5	-3	28	24*
CCC(C)CCN1C(Nc2ccccc2)=NC[C@@H]1Cc1ccccc1 (stereo partly drawn)	2	14	-9	21	-36	-25	.	.
COc1ccc(C(C(=O)NC2CCCC2)N(CCCO)C(=O)c2snc(C(N)=O)c2N)cc1 (stereo not drawn)	-1	121*	9	3	-21	-18	20	-3
SMILES	NTR1 ag	OX1R antag-1	TAAR1 antagonist	TAAR1 agonist	OX1R antag-2	CHO parental Ca	OX1R HTRF conf	CHO-K1 HTRF
COc1ccc(Cn2c(C)c(CC(=O)Nc3ccc(Oc4cccnc4)c(C)c3)c3ccccc32)cc1	.	.	23	-1	.	.	.	.
CS(=O)(=O)c1ccc(S(=O)CC(=O)Oc2ccc(Cl)cc2)c([N+](=O)[O-])c1 (stereo not drawn)	8	116*	.	.	-6	-10	40	38*
C[C@H](O)[C@@H]1CN2CCc3c([nH]c4c(-c5ccccc5)cccc34)[C@@H]2C[C@@H]1N(C)C(=O)Nc1ccccc1	.	.	-19	16	.	.	.	.
Cn1c(CCN2CCCCC2)nc2cc(NS(=O)(=O)c3ccc(Cl)cc3)ccc21	-1	11	0	7	-18	-1	.	.
COc1cc(C(=O)N2CCCN(c3nc4cc(C)ccc4cc3C#N)CC2)cc(OC)c1OC	1	80*	4	8	24	-30	86*	5
CCCCCCn1c(=O)c(-c2ccccc2)c(O)c2ccccc21	4	14	-6	-2	-23	-18	.	.
O=C(CN1C(=O)S/C(=C/c2cccs2)C1=O)N1CCOCC1	0	86*	6	0	1	-10	51	29*
COc1ccccc1CNC(=O)c1cccc(S(=O)(=O)N(C)c2ccccc2)c1	-2	15	15	3	3	-2	.	.
CC1CC(=O)NN=C1c1ccc(N)c([N+](=O)[O-])c1 (stereo not drawn)	-1	83*	-6	0	2	-11	34	29*
O=C1SCCC1NS(=O)(=O)c1ccc([N+](=O)[O-])cc1 (stereo not drawn)	0	96*	-19	1	-7	-11	28	24*
O=c1c2ccccc2nc2n1CC/C2=C\N1CCN(c2ccc([N+](=O)[O-])cc2)CC1	9	94*	0	1	-12	-6	32	23*
CCc1ccc([C@H]2C[C@H]3[C@H]4C(=O)N(c5ccccc5)C(=O)[C@H]4CC(=O)[C@@H]3CN2S(=O)(=O)c2ccc(C)cc2)cc1	.	.	-4	2	.	.	.	.
COc1ccccc1CN1C(=O)[C@@H]2Cc3c([nH]c4ccccc34)C(C)(C)N2C1=O	18	16	24	13	0	-11	.	.
CCSc1nsc(NC(=O)Nc2ccccc2Cl)n1	.	.	28	8	.	.	.	.
COCCCNC(=O)c1cc2c(=O)n3cccc(C)c3nc2n(C(C)C)c1=N	-2	81*	6	1	-19	-4	48	38*
